Bioassay records from PubChem.
14-3-3 Bad PPI: disrupts binding of bovine 14-3-3 zeta to phospho-Bad peptide; inhibition, % at 21.7 µM; TR-FRET 14-3-3zeta/Dy647-pBad peptide displacement, 1 h; 220,000 compounds, 0.71% hits; P63103;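 active = inhibition above about 70%, limit read from the data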;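 also: 0% = full 14-3-3 plus peptide FRET controls and 100% = background without 14-3-3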
RBBP9 inhibitor: inhibitors of human serine hydrolase RBBP9; AID 1515; inhibition, % at 7.94 µM; O75884; recombinant RBBP9, FP-Rh probe fluorescence polarization; 220,000 compounds, 0.2% hits;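 active = inhibition above the campaign mean of all tested compounds plus 3 SD, cut at about 14% in these data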;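 also: plate controls were DMSO wells with RBBP9 for no effect and wells lacking RBBP9 protein for full effect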
Target sequence (O75884 whole entry, looked up): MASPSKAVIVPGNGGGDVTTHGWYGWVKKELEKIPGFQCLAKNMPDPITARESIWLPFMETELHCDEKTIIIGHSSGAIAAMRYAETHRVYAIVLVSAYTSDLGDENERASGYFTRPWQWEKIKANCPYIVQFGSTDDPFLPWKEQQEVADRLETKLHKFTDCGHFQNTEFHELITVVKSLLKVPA
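System: RBBP9 protein / Quantity: 2.5 µM RBBP9 dispensing solution, before mixing / Also added: Serine-hydrolase probe FP-Rh, 375 nM pre-mixing / Dosing: 7.94 µM single dose, 0.794% DMSO / Timing: enzyme-compound preincubation 30 min, then probe labeling 45 min, 25 °C / Signal: FP readout at 525/598 nm / Controls: DMSO-treated enzyme wells and wells lacking RBBP9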
p47phox inh: p47phox (human) inhibition; 220,000 compounds, 0.53% hits; AID 1274; p47phox/p22phox peptide binding, fluorescence polarization, 2 h; P14598; inhibition, % at 24.7 µM;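 active = inhibition above about 30%, limit read from the data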;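 also: 0% = p47phox with labelled peptide and 100% = labelled peptide alone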
ROMK primary: modulators of human ROMK potassium channel; AID 1918; 130,000 compounds, 2% hits; Tet-inducible ROMK, thallium flux fluorescence; actives lie on both sides; P48048; B-score at 10 µM;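 active = signal ratio slope over the read window, or its plate-corrected B-score, at least 3 SD from the plate mean, either direction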;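 also: B-score of the F/F0 ratio slope over 7 to 12 s after thallium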
Target sequence (P48048 whole entry, looked up): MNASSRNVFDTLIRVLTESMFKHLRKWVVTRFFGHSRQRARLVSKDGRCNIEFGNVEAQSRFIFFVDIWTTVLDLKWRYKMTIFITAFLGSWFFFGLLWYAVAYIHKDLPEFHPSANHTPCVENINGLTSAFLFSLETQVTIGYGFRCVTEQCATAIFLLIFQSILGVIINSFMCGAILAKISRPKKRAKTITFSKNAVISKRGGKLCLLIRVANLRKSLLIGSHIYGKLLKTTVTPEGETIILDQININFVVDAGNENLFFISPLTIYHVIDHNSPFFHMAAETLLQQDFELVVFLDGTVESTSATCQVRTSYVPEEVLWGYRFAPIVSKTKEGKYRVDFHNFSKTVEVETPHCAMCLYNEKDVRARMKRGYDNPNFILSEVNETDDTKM
WT yeast gro inh: growth inhibition of WT yeast, mitochondrial fusion screen; inhibition, % at 10 µM; mitochondrial fusion phenotypic screen, WT strain; 190,000 compounds, 2.1% hits; in the data active = inhibition above about 58%; tested in S. cerevisiae
Cl transport mod: modulates chloride dependent transport by human KCC2; Q9H2X9; KCC2 cells, thallium flux FluoZin-2 fluorescence; B-score of Tl+ flux slope (higher = more flux/activation; lower = inhibition) at 10 µM; 190,000 compounds, 2.2% hits; AID 1456;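 active = thallium flux slope and its plate-corrected score both differing from the plate sample mean at a set confidence after two filtering rounds, in either direction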;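 also: slope of fluorescence scaled to starting intensity during 10 to 20 s after thallium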
KCC2 secondary: confirmation of human KCC2 transport modulators; normalised thallium flux (F/F0 slope) at 10 µM; AID 1713; 3,700 compounds, 15% hits; HEK293-KCC2, thallium flux, FluoZin2 fluorescence; active compounds read high; shares compounds with Cl transport mod;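 active = thallium flux slope above the same plate's solvent-only control mean plus 3 SD; inconclusive = the two replicate wells disagree; inactive = no significant difference from solvent-only control wells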
KCC2 bumet counter: bumetanide-insensitive thallium flux in KCC2 cells with ouabain, counter-screen; 3,700 compounds, 49% hits; normalized thallium flux at 10 µM; AID 1714; HEK293-KCC2 + bumetanide/ouabain, thallium flux FluoZin2; active compounds read high; shares compounds with Cl transport mod;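 active = thallium entry rate above the same plate's blocked-transporter control wells by more than 3 SD; inconclusive = the two repeat wells disagree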;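 also: raw slope of fluorescence over initial fluorescence between 10 and 20 s after thallium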
KCC2 secondary2: KCC2 (human) modulation, second secondary assay; shares compounds with Cl transport mod; HEK293-KCC2, thallium flux FluoZin2 fluorescence; actives lie on both sides; F/F0 rise rate, 10–20 s post-thallium; normalized thallium flux at 10 µM; 3,700 compounds, 23% hits;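 active = thallium flux slope more than 3 SD above or below the plate's solvent-only control mean, mostly below; inconclusive = the two repeat wells disagreed; inactive = no significant shift from solvent-only controls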;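 also: raw slope with 0.1% DMSO as baseline and bumetanide as block control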
HEK293 Tl flux: counter-screen for KCC2 modulators: effect in parental HEK293 cells | shares compounds with Cl transport mod | thallium flux FluoZin2, ouabain; baseline-ratio fluorescence slope, 10–20 s after thallium | thallium flux rate (normalised fluorescence) at 10 µM | 3,700 compounds, 46% hits | AID 1716;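 active = thallium flux rate significantly above the same plate's solvent-only control wells, beyond their mean plus 3 SD; inconclusive = the two replicate wells gave conflicting results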
KCC2 retest ouab: KCC2 (human) modulation, ouabain retest | shares compounds with Cl transport mod | HEK293-KCC2, thallium flux FluoZin2 fluorescence; bidirectional: low = inhibitor, high = activator | raw Tl+ flux slope (below DMSO = inhibition, above = activation) at 10 µM | 3,700 compounds, 48% hits;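 active = thallium flux slope beyond 3 SD from same-plate DMSO control mean in most replicates, usually higher, sometimes lower; inconclusive = repeat tests gave conflicting results; inactive = no significant difference from controls in most replicates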;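 also: slope of initial-normalized fluorescence between seconds 10 and 20 after thallium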
HEK293 Tl flux2: counter-screen for KCC2 modulators: effect in parental HEK293 cells. shares compounds with Cl transport mod. thallium flux FluoZin-2 fluorescence slope. thallium flux slope at 10 µM. 3,700 compounds, 33% hits. AID 1718;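 active = thallium flux slope above the same plate's solvent-control mean plus 3 SD in both duplicate wells; inconclusive = duplicate wells that disagreed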;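 also: run without ouabain in cells lacking the KCC2 cotransporter; slope of fluorescence scaled to its starting value between 10 and 20 s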
Active calls of the source: *; ? = inconclusive; . = not tested or not shown. Most compounds without a hit are left out; they make up all but 5.8% or so of the library.

SMILES	14-3-3 Bad PPI	RBBP9 inhibitor	p47phox inh	ROMK primary	WT yeast gro inh	Cl transport mod	KCC2 secondary	KCC2 bumet counter	KCC2 secondary2	HEK293 Tl flux	KCC2 retest ouab	HEK293 Tl flux2
C=CCn1c(SCC(=O)c2ccccc2)nnc1-c1ccc2c(c1)OCO2	-9.0	-8.8	-18.3	-0.374	4.1	-2.3	0.01	0.00677	0.0331	0.00748	0.0207	?
CCn1c(SCc2nc(-c3ccccc3)no2)nnc1-c1cccs1	-6.0	-1.9	-0.5	-0.0867	-11.0	.	0.00836	0.00449	0.0308	0.00699	0.0158*	?
Cc1cccc(NC(=O)CN2C(=O)N/C(=C/c3cc(C)n(-c4cccnc4)c3C)C2=O)c1	8.3	-4.8	0.1	-0.606	.	0.145	.	.	.	.	.	.
COC(=O)NCC12CC3CC(C1)CC(CNC(=O)OC)(C3)C2	-2.0	-4.1	-13.7	-0.0384	4.3	0.121	0.00749	0.00441	0.0284	0.0071	0.0191	0.00963
Cc1ccc(Nc2nnc(SC/C(O)=C(\C#N)c3nc4ccccc4[nH]3)s2)c(C)c1	-5.7	1.6	-55.9	.	13.0	-4.24*	?	0.0071	?	?	0.014*	0.0115*
COC(=O)C(Cc1ccc(O)cc1)NC(=O)c1ccccc1OC (stereo not drawn)	37.1	-9.2	9.5	.	-12.7	-5.17*	0.00892	?	0.0307	0.00855	0.0176	0.0111
COc1ccc(Cn2c(/C=C/c3ccccc3)nc3ccccc32)cc1	0.7	-15.1	1.0	.	20.5	-0.00722	.	.	.	.	.	.
ON/C=N/C(=S)Nc1ncc(C(F)(F)F)cc1Cl	-10.9	2.1	-0.4	0.315	20.1	24.6*	0.00801	0.0519*	0.0582*	0.0481*	0.0523*	?
O=C(C1CCCN(S(=O)(=O)c2cccc3nonc23)C1)N1CCC(Cc2ccccc2)CC1 (stereo not drawn)	-11.6	-0.2	-47.4	-1.79	13.3	.	0.00574	?	0.0241*	0.00673	?	0.0105
COc1cc(OC)nc(NC(=O)COC(=O)c2cccc(Cl)c2)n1	-2.8	-0.9	-14.7	1.09	-6.3	-0.217	.	.	.	.	.	.
CCOC(=O)CNC(=O)CSc1nc2sc(C)c(C)c2c(=O)n1C	-6.8	-4.0	-12.0	0.42	8.8	.	0.00642	0.0185*	0.0373	0.0174*	0.0266*	0.0209*
COC(=O)Cc1[nH]n(-c2nc3ccccc3s2)c(=O)c1C(C)=Nc1ccc(Cl)cc1	30.4	-5.7	-78.7	.	.	7.45*	0.00873	0.0143*	0.0299	0.0126*	?	?
O=C(N/N=C/c1ccc(-c2cccc([N+](=O)[O-])c2)o1)c1ccc([N+](=O)[O-])cc1	18.0	-2.5	4.5	-0.492	25.7	1.91	.	.	.	.	.	.
CNS(=O)(=O)c1cccc2nsnc12	4.1	-4.5	-1.7	1.3	-2.1	0.135	0.00877	?	0.0311	0.008	0.0214	0.0107
CC(C)Cn1c(-c2ccc(Br)o2)n[nH]c1=S	-1.0	-4.8	2.2	-0.159	18.4	12.1*	0.0176*	0.0398*	0.0344	0.0185*	0.0319*	0.0123*
S=c1[nH]nc(C2CCCCC2)n1/N=C/C(Cl)=C\c1ccccc1	-2.3	-3.0	-15.5	1.66	10.7	3.4	.	.	.	.	.	.
CCOC(=O)c1ccccc1NC(=O)c1ccc(F)cc1	15.7	-4.1	-4.9	0.76	4.7	-0.524	.	.	.	.	.	.
Nc1nc(-c2c(Cl)cccc2Cl)no1	1.0	-6.6	-3.9	.	.	.	.	.	.	.	.	.
